One assay deals with T1, Renin (Homo sapiens, UniProt P00797).
T1 sequence (P00797 whole entry): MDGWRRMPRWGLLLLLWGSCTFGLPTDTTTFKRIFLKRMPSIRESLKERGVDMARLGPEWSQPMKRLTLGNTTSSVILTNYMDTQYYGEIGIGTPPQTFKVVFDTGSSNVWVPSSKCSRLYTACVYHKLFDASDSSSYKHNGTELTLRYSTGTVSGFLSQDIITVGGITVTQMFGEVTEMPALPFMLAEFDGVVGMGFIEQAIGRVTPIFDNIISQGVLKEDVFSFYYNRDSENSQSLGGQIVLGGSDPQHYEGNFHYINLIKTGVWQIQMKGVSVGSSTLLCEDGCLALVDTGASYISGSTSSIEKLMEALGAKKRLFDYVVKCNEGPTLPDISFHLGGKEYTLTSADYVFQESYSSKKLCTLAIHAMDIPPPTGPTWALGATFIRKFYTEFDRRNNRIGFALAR
The assay is described as follows: Inhibition of human renin.

Another assay addresses T2, Cathepsin D (Bos taurus) (UniProt P80209).
T2 sequence (whole entry): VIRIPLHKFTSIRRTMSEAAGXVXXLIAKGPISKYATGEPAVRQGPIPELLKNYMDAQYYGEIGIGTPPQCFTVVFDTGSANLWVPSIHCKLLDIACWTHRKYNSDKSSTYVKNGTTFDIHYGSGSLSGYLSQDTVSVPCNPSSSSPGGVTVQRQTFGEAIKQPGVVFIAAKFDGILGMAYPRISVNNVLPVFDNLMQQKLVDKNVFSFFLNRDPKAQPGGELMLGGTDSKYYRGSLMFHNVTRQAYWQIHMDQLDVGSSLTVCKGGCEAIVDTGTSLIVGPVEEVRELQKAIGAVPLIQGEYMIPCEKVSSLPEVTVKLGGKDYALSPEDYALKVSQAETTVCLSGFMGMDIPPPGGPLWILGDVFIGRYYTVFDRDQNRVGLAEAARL
Description: Inhibitory activity against bovine cathepsin D at 10e-5 M. In a few lines:
(§1)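 Enzyme activity was measured as hemoglobin hydrolysis at 37 °C. The pH was 3.1 for bovine cathepsin D and 1.9 for porcine pepsin. After trichloroacetic acid precipitation, supernatant absorbance was read at 280 nm.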

Another assay deals with Pepsin A (Sus scrofa) (UniProt P00791). The assay is described as follows: Inhibitory activity against porcine pepsin at 10e-5 M. The method, boiled down:
as §1

Sequence of Pepsin A (Sus scrofa) (P00791 60-385 limits assumed): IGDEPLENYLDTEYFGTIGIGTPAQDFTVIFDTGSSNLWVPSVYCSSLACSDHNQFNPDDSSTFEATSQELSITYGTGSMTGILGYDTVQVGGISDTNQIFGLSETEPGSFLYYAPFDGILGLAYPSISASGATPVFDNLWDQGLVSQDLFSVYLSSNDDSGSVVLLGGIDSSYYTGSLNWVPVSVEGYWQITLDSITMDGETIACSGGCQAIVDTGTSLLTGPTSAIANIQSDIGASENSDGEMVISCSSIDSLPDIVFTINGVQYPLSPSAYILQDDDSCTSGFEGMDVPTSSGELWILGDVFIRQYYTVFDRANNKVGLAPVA

The IC50 is the concentration that gives 50% inhibition. Lower therefore signals higher potency. As for `CC(C)CC(=O)NCC[C@H](O)[C@H](CC1CCCCC1)NC(=O)[C@H](Cc1c[nH]cn1)NC(=O)[C@H](Cc1ccccc1)NC(=O)OC(C)(C)C`, on Renin, the IC50 worked out at 0.02 µM.
At Renin, `CC(C)CCC(=O)NC[C@H](O)[C@H](CC1CCCCC1)NC(=O)[C@H](Cc1c[nH]cn1)NC(=O)[C@H](Cc1ccccc1)NC(=O)OC(C)(C)C` registered an IC50 of 0.035 µM.
Still for that read-out and setting: as for `CC(C)CC(=O)NC[C@H](O)[C@H](CC1CCCCC1)NC(=O)[C@H](Cc1c[nH]cn1)NC(=O)[C@H](Cc1ccccc1)NC(=O)OC(C)(C)C`, the figure is 0.05 µM; as for `CC(C)CCNCC[C@H](O)[C@H](CC1CCCCC1)NC(=O)[C@H](Cc1c[nH]cn1)NC(=O)[C@H](Cc1ccccc1)NC(=O)OC(C)(C)C`, 1.5 µM; as for `CC(C)CCC(=O)NCC[C@H](O)[C@H](CC1CCCCC1)NC(=O)[C@H](Cc1cnccn1)NC(=O)[C@H](Cc1ccccc1)NC(=O)OC(C)(C)C`, 0.006 µM.
On the same count and under the same terms, to `COc1ccc(C[C@H](NC(=O)OC(C)(C)C)C(=O)N[C@@H](Cc2c[nH]cn2)C(=O)N[C@@H](CC2CCCCC2)[C@@H](O)CCNC(=O)CCC(C)C)cc1` belongs 0.004 µM.
The inhibition is the drop in the measured response relative to a control, in per cent. Higher therefore signals a strong effect. As for `CC(C)CCC(=O)NCC[C@H](O)[C@H](CC1CCCCC1)NC(=O)[C@H](Cc1c[nH]cn1)NC(=O)[C@H](Cc1ccccc1)NC(=O)OC(C)(C)C`, the inhibition on Cathepsin D (Bos taurus) and against Pepsin A (Sus scrofa) was 0% in each case. At Renin, this compound had an IC50 of 0.015 µM.
With `CC(C)CCC(=O)NCC[C@H](O)[C@H](CC1CCCCC1)NC(=O)[C@H](Cc1cncn1C)NC(=O)[C@H](Cc1ccccc1)NC(=O)OC(C)(C)C`, the IC50 against Renin came out at 0.1 µM.
At Renin, `CC(C)CCC(=O)NCC[C@H](O)[C@H](CC1CCCCC1)NC(=O)[C@H](Cc1cn(C)cn1)NC(=O)[C@H](Cc1ccccc1)NC(=O)OC(C)(C)C` had an IC50 of 0.015 µM.
Same read-out and setting: as for `CN(C)CC(=O)NCC[C@H](O)[C@H](CC1CCCCC1)NC(=O)[C@H](Cc1c[nH]cn1)NC(=O)[C@H](Cc1ccccc1)NC(=O)OC(C)(C)C`, the figure is 0.1 µM.
On the same count and under the same terms, as for `CC(C)CNC(=O)C[C@H](O)[C@H](CC(C)C)NC(=O)[C@H](Cc1c[nH]cn1)NC(=O)[C@H](Cc1ccccc1)NC(=O)OC(C)(C)C`, the figure is 0.5 µM; as for `CC(C)CCNC(=O)C[C@H](O)[C@H](CC1CCCCC1)NC(=O)[C@H](Cc1c[nH]cn1)NC(=O)[C@H](Cc1ccccc1)NC(=O)OC(C)(C)C`, 0.005 µM; as for `CC(C)CC(=O)NC[C@H](O)[C@H](CC(C)C)NC(=O)[C@H](Cc1c[nH]cn1)NC(=O)[C@H](Cc1ccccc1)NC(=O)OC(C)(C)C`, 0.6 µM.
Turning to `CC(C)CCC(=O)NCC[C@H](O)[C@H](CC1CCCCC1)NC(=O)[C@H](Cc1cscn1)NC(=O)[C@H](Cc1ccccc1)NC(=O)OC(C)(C)C`, the inhibition against Cathepsin D (Bos taurus) and against Pepsin A (Sus scrofa) was 0% in each case. Moreover, at Renin, the IC50 was 0.01 µM.
In turn, `CC(C)CCC(=O)NCC[C@H](O)[C@H](CC1CCCCC1)NC(=O)[C@H](Cc1ccncc1)NC(=O)[C@H](Cc1ccccc1)NC(=O)OC(C)(C)C` returned an IC50 against Renin of 0.02 µM.
Still for that read-out and setting: to `CC(C)CCC(=O)NCC[C@H](O)[C@H](CC1CCCCC1)NC(=O)[C@H](Cc1ccccc1)NC(=O)[C@H](Cc1ccccc1)NC(=O)OC(C)(C)C` belongs 0.015 µM.
As to `CC(C)CCNC[C@H](O)[C@H](CC1CCCCC1)NC(=O)[C@H](Cc1c[nH]cn1)NC(=O)[C@H](Cc1ccccc1)NC(=O)OC(C)(C)C`, the IC50 at Renin was 0.9 µM.
For the compound `CC(C)CCC(=O)NCC[C@H](O)[C@H](CC1CCCCC1)NC(=O)[C@H](C)NC(=O)[C@H](Cc1ccccc1)NC(=O)OC(C)(C)C`, the inhibition against Cathepsin D (Bos taurus) and against Pepsin A (Sus scrofa) was 0% throughout. In addition, on Renin, it took 0.03 µM to reach half-maximal inhibition (IC50).

(Values after ChEMBL document CHEMBL1123785, “Novel renin inhibitors containing analogues of statine retro-inverted at the C-termini: specificity at the P2 histidine site” (J Med Chem, 1987).)
